From ChEMBL document CHEMBL1138570, “2-Acylhydrazino-5-arylpyrrole derivatives: synthesis and antifungal activity evaluation” (Eur J Med Chem, 2009)
≈ marks a conversion by molar mass, not a printed value.

Assays:
Type in all cases: functional
Nakaseomyces glabratus [1] = test: Antimicrobial activity against Candida glabrata after 72 hrs by broth microdilution method
In short: (§1)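 MFC: after MIC reading, a sample from each well was plated on Sabouraud dextrose agar and incubated 72 h at 35 °C. MFC was taken as the minimum concentration killing >99% of the original inoculum. The MIC step was NCCLS broth microdilution in MOPS-buffered RPMI 1640 (pH 7.0), with 2 ×10⁴ cells/mL, overnight at 35 °C.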

Nakaseomyces glabratus [2] = test: Antimicrobial activity against Candida glabrata by broth microdilution method
In short: (§2)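 MIC by NCCLS broth microdilution. Medium was RPMI 1640 with L-glutamine, buffered with 0.165 M MOPS at pH 7.0. Twofold drug dilutions ran 0.008–200 mg/L. Inoculum was set spectrophotometrically to 10⁶ CFU/mL, then diluted in medium to 2 ×10⁴ cells/mL. Plates were incubated overnight at 35 °C in humid air, agitated, and read visually and at 450 nm.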

Pichia kudriavzevii [3] = test: Antimicrobial activity against Candida krusei after 72 hrs by broth microdilution method; in short: as §1
Pichia kudriavzevii [4] = test: Antimicrobial activity against Candida krusei by broth microdilution method; in short: as §2
Candida parapsilosis [5] = test: Antimicrobial activity against Candida parapsilosis after 72 hrs by broth microdilution method; conditions: Lodderomyces parapsilosis; in short: as §1
Candida albicans [6] = test: Antimicrobial activity against Candida albicans ATCC 10231 by broth microdilution method; in short: as §2
Candida albicans [7] = test: Antimicrobial activity against Candida albicans ATCC 10231 after 72 hrs by broth microdilution method; conditions: ATCC 10231, 72 h; in short: as §1
Candida parapsilosis [8] = test: Antimicrobial activity against Candida parapsilosis by broth microdilution method; conditions: Lodderomyces parapsilosis; in short: as §2

SMILES	MFC (Nakaseomyces glabratus [1]) [µg/mL]	MIC (Nakaseomyces glabratus [2]) [µg/mL]	MFC (Pichia kudriavzevii [3]) [µg/mL]	MIC (Pichia kudriavzevii [4]) [µg/mL]	MFC (Candida parapsilosis [5]) [µg/mL]	MIC (Candida albicans [6]) [µg/mL]	MFC (Candida albicans [7]) [µg/mL]	MIC (Candida parapsilosis [8]) [µg/mL]
COCCC(=O)NNc1[nH]c(-c2ccccc2)cc1C(=O)OC	25 (≈ 78.8 µM)	6.25 (≈ 19.7 µM)	25 (≈ 78.8 µM)	12.5 (≈ 39.4 µM)	100 (≈ 315 µM)	6.25 (≈ 19.7 µM)	12.5 (≈ 39.4 µM)	12.5 (≈ 39.4 µM)
COCCC(=O)NNc1[nH]c(-c2ccccc2)cc1C#N	12.5 (≈ 44 µM)	3.25 (≈ 11.4 µM)	12.5 (≈ 44 µM)	6.25 (≈ 22 µM)	25 (≈ 87.9 µM)	6.25 (≈ 22 µM)	6.25 (≈ 22 µM)	6.25 (≈ 22 µM)
COC(=O)c1cc(-c2ccccc2)[nH]c1NNC(C)=O	25 (≈ 91.5 µM)	6.25 (≈ 22.9 µM)	12.5 (≈ 45.7 µM)	12.5 (≈ 45.7 µM)	25 (≈ 91.5 µM)	3.12 (≈ 11.4 µM)	6.25 (≈ 22.9 µM)	6.25 (≈ 22.9 µM)
CCOC(=O)c1cc(-c2ccc(C)cc2)[nH]c1NNC(=O)C(C)C	> 100	> 100	100 (≈ 304 µM)	25 (≈ 75.9 µM)	> 100	6.25 (≈ 19 µM)	12.5 (≈ 37.9 µM)	25 (≈ 75.9 µM)
CCOC(=O)c1cc(-c2ccc(OC)cc2)[nH]c1NNC(=O)C(C)C	> 100	> 100	> 100	12.5 (≈ 36.2 µM)	> 100	6.25 (≈ 18.1 µM)	12.5 (≈ 36.2 µM)	6.25 (≈ 18.1 µM)
CCOC(=O)c1cc(-c2ccccc2)[nH]c1NNC(=O)C(C)C	12.5 (≈ 39.6 µM)	6.25 (≈ 19.8 µM)	> 100	> 100	100 (≈ 317 µM)	> 100	> 100	25 (≈ 79.3 µM)
COc1ccc(-c2cc(C#N)c(NNC(=O)C(C)C)[nH]2)cc1	> 100	50 (≈ 168 µM)	> 100	50 (≈ 168 µM)	> 100	3.12 (≈ 10.5 µM)	3.12 (≈ 10.5 µM)	25 (≈ 83.8 µM)
COCC(=O)NNc1[nH]c(-c2ccccc2)cc1C#N	50 (≈ 185 µM)	25 (≈ 92.5 µM)	25 (≈ 92.5 µM)	6.25 (≈ 23.1 µM)	6.25 (≈ 23.1 µM)	6.25 (≈ 23.1 µM)	6.25 (≈ 23.1 µM)	6.25 (≈ 23.1 µM)
CCC(=O)NNc1[nH]c(-c2ccccc2)cc1C#N	12.5 (≈ 49.2 µM)	3.12 (≈ 12.3 µM)	12.5 (≈ 49.2 µM)	1.56 (≈ 6.13 µM)	12.5 (≈ 49.2 µM)	3.12 (≈ 12.3 µM)	6.25 (≈ 24.6 µM)	3.12 (≈ 12.3 µM)
CCCC(=O)NNc1[nH]c(-c2ccccc2)cc1C(=O)OCC	> 100	> 100	> 100	> 100	> 100	12.5 (≈ 39.6 µM)	12.5 (≈ 39.6 µM)	100 (≈ 317 µM)
COCC(=O)NNc1[nH]c(-c2ccc(OC)cc2)cc1C#N	50 (≈ 166 µM)	25 (≈ 83.2 µM)	12.5 (≈ 41.6 µM)	6.25 (≈ 20.8 µM)	12.5 (≈ 41.6 µM)	6.25 (≈ 20.8 µM)	6.25 (≈ 20.8 µM)	6.25 (≈ 20.8 µM)
CCC(=O)NNc1[nH]c(-c2ccccc2)cc1C(=O)OC	25 (≈ 87 µM)	6.25 (≈ 21.8 µM)	25 (≈ 87 µM)	12.5 (≈ 43.5 µM)	12.5 (≈ 43.5 µM)	3.12 (≈ 10.9 µM)	6.25 (≈ 21.8 µM)	6.25 (≈ 21.8 µM)
CCOC(=O)c1cc(-c2ccc(Cl)cc2)[nH]c1NNC(C)=O	> 100	> 100	50 (≈ 155 µM)	25 (≈ 77.7 µM)	25 (≈ 77.7 µM)	> 100	> 100	12.5 (≈ 38.8 µM)
CCOC(=O)c1cc(-c2ccc(C)cc2)[nH]c1NNC(=O)Cc1ccc(OC)cc1	> 100	> 100	> 100	100 (≈ 245 µM)	> 100	> 100	> 100	100 (≈ 245 µM)
CCOC(=O)c1cc(-c2ccc(Cl)cc2)[nH]c1NNC(=O)Cc1ccc(OC)cc1	> 100	> 100	> 100	> 100	> 100	> 100	> 100	> 100
CCOC(=O)c1cc(-c2ccc(OC)cc2)[nH]c1NNC(C)=O	12.5 (≈ 39.4 µM)	6.25 (≈ 19.7 µM)	25 (≈ 78.8 µM)	12.5 (≈ 39.4 µM)	50 (≈ 158 µM)	3.12 (≈ 9.83 µM)	3.12 (≈ 9.83 µM)	50 (≈ 158 µM)
COCCC(=O)NNc1[nH]c(-c2ccc(OC)cc2)cc1C#N	12.5 (≈ 39.8 µM)	6.25 (≈ 19.9 µM)	6.25 (≈ 19.9 µM)	3.12 (≈ 9.93 µM)	12.5 (≈ 39.8 µM)	3.12 (≈ 9.93 µM)	6.25 (≈ 19.9 µM)	6.25 (≈ 19.9 µM)
CCOC(=O)c1cc(-c2ccc(Cl)cc2)[nH]c1NNC(=O)C(C)C	> 100	> 100	> 100	> 100	> 100	> 100	> 100	> 100
CCOC(=O)NNc1[nH]c(-c2ccccc2)cc1C#N	6.25 (≈ 23.1 µM)	3.12 (≈ 11.5 µM)	6.25 (≈ 23.1 µM)	3.12 (≈ 11.5 µM)	12.5 (≈ 46.2 µM)	3.12 (≈ 11.5 µM)	3.12 (≈ 11.5 µM)	6.25 (≈ 23.1 µM)
